Measured values reported in ChEMBL document CHEMBL1268950, “Fluorescent-tagged sp2-iminosugars with potent β-glucosidase inhibitory activity” (Bioorg Med Chem, 2010).
Active and inactive are the calls of the source. No cut-off for these calls is given here.

Legend:
[1] = Inhibition of Penicillium decumbens naringinase after 10 to 30 mins
[2] = target: Alpha-galactosidase (Coffea arabica) (UniProt Q42656); experiment: Inhibition of green coffee bean alpha-galactosidase at 2 mM after 10 to 30 mins
Uncharacterized protein [3] = target: T1, Uncharacterized protein (Sus scrofa, UniProt I3LIR5); experiment: Inhibition of pig kidney trehalase at 2 mM after 10 to 30 mins
T1 sequence (I3LIR5 whole entry): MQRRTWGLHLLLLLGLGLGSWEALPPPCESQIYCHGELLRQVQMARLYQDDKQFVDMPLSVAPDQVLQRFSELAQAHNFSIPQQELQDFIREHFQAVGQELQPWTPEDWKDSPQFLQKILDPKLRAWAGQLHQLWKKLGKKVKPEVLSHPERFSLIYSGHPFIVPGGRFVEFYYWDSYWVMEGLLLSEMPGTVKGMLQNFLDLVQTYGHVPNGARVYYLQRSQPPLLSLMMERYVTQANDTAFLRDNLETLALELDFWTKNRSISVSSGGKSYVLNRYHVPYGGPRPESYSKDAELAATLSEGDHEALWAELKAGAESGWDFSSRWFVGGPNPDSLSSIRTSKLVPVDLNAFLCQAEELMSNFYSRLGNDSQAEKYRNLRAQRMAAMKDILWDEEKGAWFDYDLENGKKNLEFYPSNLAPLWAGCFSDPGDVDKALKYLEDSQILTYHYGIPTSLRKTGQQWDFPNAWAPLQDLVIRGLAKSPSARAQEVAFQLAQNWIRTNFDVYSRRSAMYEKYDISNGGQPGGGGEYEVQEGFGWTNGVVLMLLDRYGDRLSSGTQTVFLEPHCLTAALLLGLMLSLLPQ

[4] = Inhibition of Helix pomatia beta-mannosidase after 10 to 30 mins
[5] = Inhibition of almond beta-glucosidase at pH 7.3 after 10 to 30 mins; parameters: species or system Prunus dulcis
[6] = Inhibition of Aspergillus niger amyloglucosidase at 2 mM after 10 to 30 mins
Alpha-glucosidase MAL12 [7] = target: T2, Alpha-glucosidase MAL12 (Saccharomyces cerevisiae S288c, UniProt P53341); experiment: Inhibition of yeast alpha-glucosidase after 10 to 30 mins
[8] = target: Oligo-1,6-glucosidase IMA1 (Saccharomyces cerevisiae S288c) (UniProt P53051); experiment: Inhibition of yeast isomaltase at 2 mM after 10 to 30 mins
[9] = Inhibition of jack beans alpha-mannosidase after 10 to 30 mins; parameters: species or system Canavalia ensiformis
Uncharacterized protein [10] = target: T1, Uncharacterized protein; experiment: Inhibition of pig kidney trehalase after 10 to 30 mins
[11] = Inhibition of Aspergillus niger amyloglucosidase after 10 to 30 mins
Glucosylceramidase = target: T3, Glucosylceramidase (Bos taurus, UniProt Q2KHZ8); experiment: Inhibition of bovine liver beta-glucosidase at 2 mM after 10 to 30 mins
T3 sequence (Q2KHZ8 whole entry): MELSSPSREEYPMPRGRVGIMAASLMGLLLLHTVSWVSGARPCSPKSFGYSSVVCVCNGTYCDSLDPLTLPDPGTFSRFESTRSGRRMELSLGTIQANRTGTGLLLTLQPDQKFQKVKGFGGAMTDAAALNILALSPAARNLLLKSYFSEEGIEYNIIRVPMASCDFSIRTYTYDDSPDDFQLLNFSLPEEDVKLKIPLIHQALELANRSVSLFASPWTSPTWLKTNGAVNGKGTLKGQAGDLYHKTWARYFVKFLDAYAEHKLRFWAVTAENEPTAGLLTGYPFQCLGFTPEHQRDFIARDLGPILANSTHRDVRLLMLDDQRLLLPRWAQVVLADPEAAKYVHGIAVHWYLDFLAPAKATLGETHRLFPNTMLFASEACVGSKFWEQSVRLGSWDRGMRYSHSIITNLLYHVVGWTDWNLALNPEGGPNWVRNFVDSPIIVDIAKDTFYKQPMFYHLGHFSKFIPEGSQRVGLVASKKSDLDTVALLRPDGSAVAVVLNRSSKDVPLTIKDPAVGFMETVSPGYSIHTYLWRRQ

[12] = Inhibition of jack beans alpha-mannosidase at 2 mM after 10 to 30 mins; parameters: species or system Canavalia ensiformis
Alpha-glucosidase MAL12 [13] = target: T2, Alpha-glucosidase MAL12; experiment: Inhibition of yeast alpha-glucosidase at 2 mM after 10 to 30 mins
[14] = Inhibition of Helix pomatia beta-mannosidase at 2 mM after 10 to 30 mins
[15] = Binding affinity to almond beta-glucosidase by FRET assay; parameters: species or system Prunus dulcis
Outline: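 Direct titration: almond β-glucosidase 1.25 µM in 0.05 M potassium phosphate pH 7.3, 37 °C. Inhibitor stock (50 µM, made in the enzyme solution) added portion-wise to ~6 µM. Excitation 280 nm. Tryptophan emission read at 339 nm and dansyl emission at 515 nm at 10–15 ratios. Kd from least-squares fit to a 1:1 model. Reverse titration (enzyme into 1.0 µM inhibitor, 515 nm) gave confirmation.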

Chain of Oligo-1,6-glucosidase IMA1 (Saccharomyces cerevisiae S288c) (P53051 whole entry): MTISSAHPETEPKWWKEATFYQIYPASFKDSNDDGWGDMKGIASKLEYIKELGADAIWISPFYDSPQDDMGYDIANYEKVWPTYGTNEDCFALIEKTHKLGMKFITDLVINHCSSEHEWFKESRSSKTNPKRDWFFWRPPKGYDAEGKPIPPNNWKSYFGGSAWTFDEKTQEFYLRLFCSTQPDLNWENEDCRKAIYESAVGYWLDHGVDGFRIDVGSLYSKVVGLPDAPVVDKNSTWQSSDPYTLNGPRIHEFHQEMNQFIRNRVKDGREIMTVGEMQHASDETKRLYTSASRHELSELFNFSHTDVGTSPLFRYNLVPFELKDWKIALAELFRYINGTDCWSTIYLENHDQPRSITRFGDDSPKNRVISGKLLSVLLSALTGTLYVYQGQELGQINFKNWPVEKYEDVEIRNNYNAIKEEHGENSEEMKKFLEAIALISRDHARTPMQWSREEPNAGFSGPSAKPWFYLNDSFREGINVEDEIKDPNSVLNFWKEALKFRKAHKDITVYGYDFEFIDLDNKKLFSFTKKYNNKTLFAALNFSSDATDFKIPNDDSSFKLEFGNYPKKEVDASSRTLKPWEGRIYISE
T2 sequence (P53341 whole entry): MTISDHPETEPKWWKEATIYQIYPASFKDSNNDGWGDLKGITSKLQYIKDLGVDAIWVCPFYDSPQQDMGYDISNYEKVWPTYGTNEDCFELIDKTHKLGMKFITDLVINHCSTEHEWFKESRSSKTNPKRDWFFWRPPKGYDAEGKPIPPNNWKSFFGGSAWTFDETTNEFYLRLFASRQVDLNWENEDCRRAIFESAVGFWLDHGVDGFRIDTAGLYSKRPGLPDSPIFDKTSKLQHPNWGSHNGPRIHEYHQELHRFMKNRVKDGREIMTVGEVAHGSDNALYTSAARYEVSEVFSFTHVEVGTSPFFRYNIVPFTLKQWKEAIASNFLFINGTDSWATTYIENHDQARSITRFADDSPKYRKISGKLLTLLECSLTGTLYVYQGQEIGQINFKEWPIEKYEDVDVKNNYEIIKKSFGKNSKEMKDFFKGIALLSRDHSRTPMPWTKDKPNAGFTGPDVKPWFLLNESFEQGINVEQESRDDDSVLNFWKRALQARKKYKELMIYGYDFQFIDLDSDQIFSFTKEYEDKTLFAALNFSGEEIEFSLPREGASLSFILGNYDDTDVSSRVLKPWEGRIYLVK
Chain of Alpha-galactosidase (Coffea arabica) (Q42656 16-378 limits assumed): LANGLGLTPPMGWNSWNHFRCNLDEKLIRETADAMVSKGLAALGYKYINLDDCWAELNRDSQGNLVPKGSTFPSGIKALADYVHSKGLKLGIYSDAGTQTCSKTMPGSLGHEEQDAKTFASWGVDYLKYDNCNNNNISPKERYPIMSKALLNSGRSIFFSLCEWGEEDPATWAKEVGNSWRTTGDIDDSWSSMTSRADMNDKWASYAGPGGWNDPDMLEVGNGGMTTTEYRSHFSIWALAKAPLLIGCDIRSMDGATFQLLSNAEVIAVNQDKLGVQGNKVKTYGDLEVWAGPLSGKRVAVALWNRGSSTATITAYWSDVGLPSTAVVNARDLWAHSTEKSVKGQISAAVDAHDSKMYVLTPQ

| Compound | Ki [1] | inhibition [2] | Ki (Uncharacterized protein [3]) | Ki ([4]; read-out: Ki) | Ki [5] | Ki [6] | Ki (Alpha-glucosidase MAL12 [7]) | inhibition [8] | Ki [9] | Ki (Uncharacterized protein [10]) | Ki [11] | Ki (Glucosylceramidase) | Ki [12] | Ki (Alpha-glucosidase MAL12 [13]) | Ki [14] | Ki [4] | Kd [15] |
| --- | --- | --- | --- | --- | --- | --- | --- | --- | --- | --- | --- | --- | --- | --- | --- | --- | --- |
| CN(C)c1ccc(-c2cnc(-c3ccc(S(=O)(=O)NCCCC/N=C4\SC[C@@H]5[C@@H](O)[C@H](O)[C@@H](O)[C@@H](O)N45)cc3)o2)cc1 | 1.2 µM | inactive | Not Active | 522 µM | 0.55 µM | Not Active | 714 µM | inactive | 235 µM |  |  |  |  |  |  |  |  |
| Cl.NCCCC/N=C1\SC[C@@H]2[C@@H](O)[C@H](O)[C@@H](O)[C@@H](O)N12 | 1.8 µM | inactive |  |  | 12.8 µM | Not Active |  | inactive |  | 116 µM |  | Not Active | Not Active | Not Active | Not Active |  |  |
| CCCCCCCC/N=C1\SC[C@@H]2[C@@H](O)[C@H](O)[C@@H](O)[C@@H](O)N12 | 0.23 µM | inactive |  |  | 0.76 µM |  |  | inactive |  | 13.4 µM |  |  | Not Active | Not Active |  | Not Active |  |

Stronger by Ki [1], values ahead:

| Ki [1] | inhibition [2] | Ki (Uncharacterized protein [3]) | Ki ([4]; read-out: Ki) | Ki [5] | Ki [6] | Ki (Alpha-glucosidase MAL12 [7]) | inhibition [8] | Ki [9] | Ki (Uncharacterized protein [10]) | Ki [11] | Ki (Glucosylceramidase) | Ki [12] | Ki (Alpha-glucosidase MAL12 [13]) | Ki [14] | Ki [4] | Kd [15] | Compound |
| --- | --- | --- | --- | --- | --- | --- | --- | --- | --- | --- | --- | --- | --- | --- | --- | --- | --- |
| 0.21 µM | inactive |  | 387 µM | 0.36 µM | Not Active | 246 µM | inactive |  | 293 µM |  |  | Not Active |  |  |  | 0.2 µM | CN(C)c1cccc2c(S(=O)(=O)NCCCC/N=C3\SC[C@@H]4[C@@H](O)[C@H](O)[C@@H](O)[C@@H](O)N34)cccc12 |
| 0.072 µM | inactive |  | 11 µM | 0.45 µM |  | 313 µM | inactive | 199 µM | 28.2 µM | 167 µM |  |  |  |  |  |  | CCN(CC)c1ccc2cc(C(=O)NCCCC/N=C3\SC[C@@H]4[C@@H](O)[C@H](O)[C@@H](O)[C@@H](O)N34)c(=O)oc2c1 |
